Inconclusive results are not listed. Active and inactive are the calls of the source.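 The calls were made as follows, unless noted: active = viability increase at or above a cutoff of the median across tested compounds plus 3 SD (cut at about 8.5% in these data, passing the limit was not always enough); inconclusive = some gains above the cutoff, reason not given; inactive = the rest.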
How the values were obtained:
[1] = S. cerevisiae growth inhibition in permissive medium (OD615), pilot counter-assay for S. cerevisiae lifespan shortening project, permissive growth control (AID 705;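 active = growth inhibition above 25% in both replicates, a cutoff set 3 SD above the mean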); details: OD615, 24 h, at 10 µM, active compounds read high
Outline: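 Material: engineered DeaD yeast; Compound: one dose 10 µM, DMSO 0.25% final; Detection: absorbance (optical density) at 615 nm; Buffer or medium: permissive raffinose/galactose medium; Timing: 24 h exposure, 30 °C.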

[2] = S. cerevisiae growth inhibition in restrictive medium, OD615, pilot screen, restrictive growth control, yeast lifespan reduction project (AID 706;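 active = growth inhibition above a set limit, 3 SD over mean compound inhibition, in both replicates, cut at about 43% in these data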;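 also: modified DeaD lifespan yeast strain shifted to restrictive glucose medium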); details: OD615, 48 h, at 10 µM, active compounds read high
Outline: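 Buffer or medium: restrictive glucose medium (CSMM-D); test system: modified S. cerevisiae; doses: single dose of 10 µM compound final, 0.25% DMSO; schedule: 48 h compound exposure at 30 °C; detection: absorbance (optical density) measured at 615 nm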

[3] = doxorubicin toxicity protection in MRP-1 cells – H69AR cells, CellTiter-Glo, duplicate, MRP-1 activator project, pilot screen (AID 807); details: H69AR viability with doxorubicin, CellTiter-Glo luminescence; at 10 µM; active compounds read high;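 also: compound pretreatment 18-22 h then 72 h combined with doxorubicin; 0% = doxorubicin alone and 100% = vehicle without doxorubicin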
[4] = viability of HCT116 without oncogenic beta-catenin – human colon tumor cells, pilot screen (AID 823;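 active = cell viability at or below a set limit in both duplicate runs, the limit being the all-compound median minus 4 SD, cut at about 23% in these data, passing the limit was not always enough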;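 also: 0% = wells killed by 20 µM Hyamine and 100% = untreated DMSO cell wells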); details: HCT116 beta-catenin knockout viability, CellTiter-Glo, 60 h; at 10 µM; active compounds read low
[5] = viability of PTEN-null HCT116 cells – cell-based, HCT116 clonal line, CellTiter-Glo, pilot screen (AID 824;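 active = viability at or below 27.92% in each of two runs, the all-compound median minus 4 SD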;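 also: 0% = 20 µM Hyamine control and 100% = vehicle cell control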); details: HCT116 PTEN-deleted viability, 60 h, at 10 µM, active compounds read low
[6] = RAM pathway blockade in budding yeast – dse1pr::URA3 reporter, 5-FOA selection, pilot screen (AID 869;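 active = inhibition over a set limit, the all-compound mean plus 3 SD, in both replicate runs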;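 also: 0% = DMSO wells with no growth and 100% = 10 µM 1-NA-PP1 with full growth; RAM network block rescues cells from 5-FOA so hits raise OD615 growth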); details: S. cerevisiae dse1pr::URA3 5-FOA growth, OD615, 2 d; at 10 µM; active compounds read high; strain carries analog-sensitive mutant Cbk1 kinase
[7] = RAM signaling pathway blockade in yeast – S. cerevisiae, Pdr1DBD-CYC8 efflux-inhibited sensitized strain, primary screen (AID 1298;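 active = RAM network inhibition above 8.4% in each of two replicates, 3 SD over the compound average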;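 also: 0% = DMSO untreated cells without growth and 100% = 10 µM 1-NA-PP1 full growth; higher means more yeast growth rescued from 5-FOA killing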); details: S. cerevisiae cbk1-as DSE1-URA3 strain, 5-FOA growth OD615, 2 d; at 50 µM; active compounds read high

CC(=O)NC(C)c1nc2ccccc2n1Cc1ccccc1F (stereo not drawn)
inactive: growth inhibition [1] -5.38% | growth inhibition [2] -3.36% | viability increase [3] 0.25% | viability [4] 102% | viability [5] 93.8% | inhibition [6] 3.67% | RAM network inhibition [7] 5.71%

CN(Cc1ccccc1)C(=O)CCn1c(=O)oc2ccccc21
inactive: growth inhibition [1] 2.31% | growth inhibition [2] -0.265% | viability increase [3] -1.33% | viability [4] 101% | viability [5] 99.2% | inhibition [6] 1.41% | RAM network inhibition [7] 1.99%

CCOc1ccc(NC(=O)CSc2nc3c(c(=O)n2C)SC(C)C3)cc1 (stereo not drawn)
inactive: growth inhibition [1] -13.6% | growth inhibition [2] -13.2% | viability increase [3] -0.83% | viability [4] 93.5% | viability [5] 91.6% | inhibition [6] 4.75% | RAM network inhibition [7] 5.69%

COc1ccc(N(CC(=O)NCc2ccc3c(c2)OCO3)S(=O)(=O)c2c(C)nn(C)c2C)cc1
inactive: growth inhibition [1] -12.2% | growth inhibition [2] -3.47% | viability increase [3] -2.86% | viability [4] 101% | viability [5] 101% | inhibition [6] 0.12% | RAM network inhibition [7] 2.04%

CC(=O)N(CCCc1ccc(C(C)(C)C)cc1)CCCN(C)C
inactive: growth inhibition [1] -2.64% | growth inhibition [2] -12.6% | viability increase [3] -5.16% | viability [4] 70.6% | viability [5] 76.2% | inhibition [6] 0.59% | RAM network inhibition [7] 1.48%

O=C(CSc1nc(-c2ccccc2)c(-c2ccccc2)o1)N1CCOCC1
inactive: growth inhibition [1] -8.68% | growth inhibition [2] -15.5% | viability increase [3] -3.26% | viability [4] 90.2% | viability [5] 89.6% | inhibition [6] 2.38% | RAM network inhibition [7] 4.54%

O=c1cc(-c2c(F)c(F)c(F)c(F)c2F)oc2c(F)c(F)c(F)c(F)c12
inactive: growth inhibition [1] -8.86% | growth inhibition [2] -6.48% | viability increase [3] -7% | inhibition [6] -0.35% | RAM network inhibition [7] -1.25%
active: viability [4] 1.3% | viability [5] 1.25%

CC(C)N1C(=O)CCC1C(=O)N1CCC(Cc2ccccc2)CC1 (stereo not drawn)
inactive: growth inhibition [1] -8.06% | growth inhibition [2] 0.645% | viability increase [3] 1.19% | viability [4] 102% | viability [5] 95.3% | inhibition [6] 1.92% | RAM network inhibition [7] 2.34%

CCOC(=O)c1c(C)n(C)c2ccc(OCC(O)CN(CC)CC)cc12 (stereo not drawn)
inactive: growth inhibition [1] -9.63% | growth inhibition [2] -1.99% | viability increase [3] -4.23% | viability [4] 77.6% | viability [5] 81.5% | inhibition [6] 1.71% | RAM network inhibition [7] -0.57%

c1cc(-c2nnc3n2CCC3)[nH]n1
inactive: growth inhibition [1] 1.95% | growth inhibition [2] -0.075% | viability increase [3] -2.22% | viability [4] 95.9% | viability [5] 104% | inhibition [6] 1.51% | RAM network inhibition [7] 2.34%

CCOc1ccc(N=Cc2c(O)cc(C)oc2=O)cc1
inactive: growth inhibition [1] -1.27% | growth inhibition [2] 8.93% | viability increase [3] -2.82% | viability [4] 107% | viability [5] 101% | inhibition [6] 1.21% | RAM network inhibition [7] 1.99%

O=C(CSc1ccc2nnc(-c3ccc(F)cc3)n2n1)N1CCOCC1
inactive: growth inhibition [1] -5.25% | growth inhibition [2] -2.17% | viability increase [3] -2.97% | viability [4] 105% | viability [5] 96.6% | inhibition [6] 0.08% | RAM network inhibition [7] 0.47%

COC(=O)C(Cc1ccccc1)NC(=O)CSc1nc(C)cc(=O)[nH]1 (stereo not drawn)
inactive: growth inhibition [1] -8.37% | growth inhibition [2] -4.86% | viability increase [3] -2.4% | viability [4] 101% | viability [5] 91.7% | inhibition [6] 1.4% | RAM network inhibition [7] -0.21%

CCOC(=O)Cc1csc(NC(=O)CN2C(=O)c3ccccc3S2(=O)=O)n1
inactive: growth inhibition [1] -8.36% | growth inhibition [2] -15% | viability increase [3] -2.2% | viability [4] 96.9% | viability [5] 101% | inhibition [6] 3.63% | RAM network inhibition [7] 5.65%

CCOc1ccc(N(CC(=O)O)S(=O)(=O)c2cccnc2)cc1
inactive: growth inhibition [1] -0.125% | growth inhibition [2] -2.17% | viability increase [3] 1.18% | viability [4] 94.4% | viability [5] 102% | inhibition [6] -0.27% | RAM network inhibition [7] 7.23%

CSC1=NCCN1C(=O)c1cccs1
inactive: growth inhibition [1] -2.12% | growth inhibition [2] 11.1% | viability increase [3] 0.08% | viability [4] 99% | viability [5] 99.3% | inhibition [6] 1.11% | RAM network inhibition [7] 1.55%

O=C(Cn1c(CN2CCCCC2)nc2ccccc2c1=O)NC1CCCCC1
inactive: growth inhibition [1] -7.65% | growth inhibition [2] -24.4% | viability increase [3] -2.4% | viability [4] 95.4% | viability [5] 88% | inhibition [6] -0.59% | RAM network inhibition [7] -1.71%

Cc1cccc(OCCCCCNCCO)c1
inactive: growth inhibition [1] -16% | growth inhibition [2] -8.45% | viability increase [3] -0.72% | viability [4] 98.6% | viability [5] 94.6% | inhibition [6] 1.7% | RAM network inhibition [7] 0.57%

CSC1=NCCN1C(=O)C(C)(C)Oc1ccc(Cl)cc1
inactive: growth inhibition [1] 7.64% | growth inhibition [2] 4.49% | viability increase [3] -4.07% | viability [4] 91.2% | viability [5] 84.7% | inhibition [6] 0.3% | RAM network inhibition [7] -0.37%

COC(=O)c1ccc2c(c1)N(C)CCS2
inactive: growth inhibition [1] -7.72% | growth inhibition [2] -2.27% | viability increase [3] -0.04% | viability [4] 101% | viability [5] 93.9% | inhibition [6] 0.22% | RAM network inhibition [7] -0.26%

CCc1cc(Br)ccc1N1C(=O)C2CC=CCC2C1=O (stereo not drawn)
inactive: growth inhibition [1] -6.14% | growth inhibition [2] -7.71% | viability increase [3] 0.19% | viability [4] 86.5% | viability [5] 94.9% | inhibition [6] 1.2% | RAM network inhibition [7] 0.4%

CCC(=O)Nc1nnc(-c2ccco2)o1
inactive: growth inhibition [1] -3.92% | growth inhibition [2] -4.75% | viability increase [3] -0.45% | viability [4] 93.8% | viability [5] 102% | inhibition [6] 0.105% | RAM network inhibition [7] 4.9%

CC(c1cccnc1)N(CCN(C)C)C(=O)Nc1ccc(Cl)c(Cl)c1 (stereo not drawn)
inactive: growth inhibition [1] -5.64% | growth inhibition [2] -0.46% | viability increase [3] -3.34% | viability [4] 88.9% | viability [5] 84.4% | inhibition [6] 1.33% | RAM network inhibition [7] 5.39%

O=C(NCCO)c1ccc2[nH]c3c(c2c1)CCCC3
inactive: growth inhibition [1] -12.1% | growth inhibition [2] -18.9% | viability increase [3] -0.28% | viability [4] 98.9% | viability [5] 96.1% | inhibition [6] 1.46% | RAM network inhibition [7] 4.19%

— PubChem BioAssay
